This passage reports Activity, IC50 and MIC results from ChEMBL document CHEMBL4196121, “Meridianin D Analogues Display Antibiofilm Activity against MRSA and Increase Colistin Efficacy in Gram-Negative Bacteria” (ACS Med Chem Lett, 2018).

In series [1] the test system is Staphylococcus aureus. As to the kind of experiment: Inhibition of biofilm formation in methicillin-resistant Staphylococcus aureus ATCC 43300 after 24 hrs by crystal violet staining based method. It counts as functional, organism-based. The settings on record: for pIC50: ATCC 43300, 24 h. In outline: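 Read-out is the IC50, taken as the compound concentration that inhibits 50% of MRSA 43300 biofilm formation.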

Series [2] deals with Escherichia coli. As to the kind of experiment: Antibacterial activity against Escherichia coli ATCC 25922 expressing mcr1 gene after 16 hrs by broth microdilution assay. The settings on record: in vitro. It counts as organism-based. (In general: In broth dilution the organism is exposed to a series of concentrations in liquid medium.)
The subject of series [3] is Escherichia coli. As to the kind of experiment: Antibacterial activity against Escherichia coli ATCC 25922 after 16 hrs by broth microdilution assay. Format: organism-based.
Series [4] relates to Acinetobacter baumannii. As to the kind of experiment: Antibacterial activity against Acinetobacter baumannii ATCC 17978 expressing mcr1 gene after 16 hrs by broth microdilution assay. To be noted: in vitro. It counts as organism-based.
The test system of series [5] is Acinetobacter baumannii. As to the kind of experiment: Antibacterial activity against Acinetobacter baumannii ATCC 17978 after 16 hrs by broth microdilution assay. Format: organism-based.
Series [6] concerns Acinetobacter baumannii. As to the kind of experiment: Antibacterial activity against Acinetobacter baumannii isolate 3941 after 16 hrs by broth microdilution assay. Format: organism-based.
For series [7], the system named is Acinetobacter baumannii. As to the kind of experiment: Antibacterial activity against Acinetobacter baumannii isolate 4106 after 16 hrs by broth microdilution assay. Format: organism-based.
For series [8], the system named is Acinetobacter baumannii. In words: Antibacterial activity against Acinetobacter baumannii ATCC 19606 after 16 hrs by broth microdilution assay. Format: organism-based, ATCC 19606 = CIP 70.34 = JCM 6841. To be noted: […].
Series [9] deals with Acinetobacter baumannii. In words: Antibacterial activity against Acinetobacter baumannii isolate 5075 after 16 hrs by broth microdilution assay. Format: organism-based.
Series [10] deals with Klebsiella pneumoniae. As to the kind of experiment: Antibacterial activity against Klebsiella pneumoniae ATCC 2146 expressing NDM1 gene after 16 hrs by broth microdilution assay. It counts as organism-based. The settings on record: […].
For series [11], the system named is Klebsiella pneumoniae. In words: Antibacterial activity against Klebsiella pneumoniae isolate C3 after 16 hrs by broth microdilution assay. To be noted: […].
For series [12], the system named is Klebsiella pneumoniae. In words: Antibacterial activity against Klebsiella pneumoniae isolate B9 after 16 hrs by broth microdilution assay. To be noted: in vivo.
The test system of series [13] is Staphylococcus aureus. In words: Antibacterial activity against methicillin-resistant Staphylococcus aureus ATCC 43300 after 16 hrs by broth microdilution assay. It counts as functional. The settings on record: ATCC 43300, 16 h.

Structures are written as SMILES. pIC50: −log10 of the molar value. Activity calls are given as the source filed them. No cut-off for these calls is given here. Where only a bound is given, the exact number is not on record here.

With `Cc1ccc(S(=O)(=O)n2cc(C(=O)/C=C/N(C)C)c3ccc(F)cc32)cc1`, the outcome in the series with Staphylococcus aureus [1] was Active.
What is called pIC50 is the IC50 on a negative log10 scale, so that one unit is a factor of ten. A low value points to a high IC50. Take `Cl.Cn1cc(-c2ccnc(N)n2)c2cc(Br)ccc21`: the pIC50 in the series on Staphylococcus aureus [1] was < 4.00. The MIC against Escherichia coli [2], against Escherichia coli [3], in the series on Acinetobacter baumannii [4], against Acinetobacter baumannii [5], with Acinetobacter baumannii [6] and in the series with Acinetobacter baumannii [7] was > 200 µM throughout. Moreover, the MIC with Acinetobacter baumannii [8], against Acinetobacter baumannii [9], against Klebsiella pneumoniae [10], in the series on Klebsiella pneumoniae [11] and against Klebsiella pneumoniae [12] was > 200 µM throughout.
For `Cl.Cn1cc(-c2ccnc(N)n2)c2ccc(Br)cc21`, the MIC against Staphylococcus aureus [13] was 200 µM; in the series with Escherichia coli [2], > 200 µM; against Escherichia coli [3] it was > 200 µM; against Acinetobacter baumannii [4], > 200 µM; against Acinetobacter baumannii [5] it was > 200 µM; with Acinetobacter baumannii [6] it was > 200 µM. Also, the MIC in the series on Acinetobacter baumannii [7], with Acinetobacter baumannii [8], in the series with Acinetobacter baumannii [9], in the series on Klebsiella pneumoniae [10], against Klebsiella pneumoniae [11] and in the series with Klebsiella pneumoniae [12] was > 200 µM in each case. In the series on Staphylococcus aureus [1], this compound showed a pIC50 of 4.22.
As for `CCCCn1cc(-c2ccnc(N)n2)c2ccc(Br)cc21.Cl`, the pIC50 in the series with Staphylococcus aureus [1] is < 4.00. In addition, the MIC in the series on Escherichia coli [2], in the series with Escherichia coli [3], in the series on Acinetobacter baumannii [4], against Acinetobacter baumannii [5], against Acinetobacter baumannii [6] and with Acinetobacter baumannii [7] was > 200 µM throughout. Further, the MIC with Acinetobacter baumannii [8], with Acinetobacter baumannii [9], against Klebsiella pneumoniae [10], in the series on Klebsiella pneumoniae [11] and with Klebsiella pneumoniae [12] was > 200 µM throughout.
In the case of `Cl.Nc1nccc(-c2c[nH]c3cc(I)ccc23)n1`, the MIC in the series on Staphylococcus aureus [13], in the series with Escherichia coli [2], against Escherichia coli [3], with Acinetobacter baumannii [4], in the series on Acinetobacter baumannii [5] and against Acinetobacter baumannii [6] was > 200 µM in each case. The MIC with Acinetobacter baumannii [7], in the series with Acinetobacter baumannii [8], in the series with Acinetobacter baumannii [9], with Klebsiella pneumoniae [10], in the series on Klebsiella pneumoniae [11] and against Klebsiella pneumoniae [12] was > 200 µM throughout. This compound gave a pIC50 with Staphylococcus aureus [1] of 4.37.
Take `CC(C)Cn1cc(-c2ccnc(N)n2)c2ccc(Br)cc21.Cl`: the pIC50 with Staphylococcus aureus [1] was < 4.00. The MIC in the series with Escherichia coli [2], in the series on Escherichia coli [3], against Acinetobacter baumannii [4], in the series on Acinetobacter baumannii [5], against Acinetobacter baumannii [6] and in the series with Acinetobacter baumannii [7] was > 200 µM throughout. Moreover, the MIC with Acinetobacter baumannii [8], with Acinetobacter baumannii [9], against Klebsiella pneumoniae [10], in the series on Klebsiella pneumoniae [11] and against Klebsiella pneumoniae [12] was > 200 µM throughout.
In the case of `CCn1cc(-c2ccnc(N)n2)c2cc(Br)ccc21.Cl`, the MIC in the series with Staphylococcus aureus [13] was 200 µM; against Escherichia coli [2], > 200 µM; against Escherichia coli [3] it was > 200 µM; in the series with Acinetobacter baumannii [4], > 200 µM; in the series on Acinetobacter baumannii [5], > 200 µM; in the series with Acinetobacter baumannii [6] it was > 200 µM. In addition, the MIC in the series with Acinetobacter baumannii [7], against Acinetobacter baumannii [8], with Acinetobacter baumannii [9], in the series with Klebsiella pneumoniae [10], with Klebsiella pneumoniae [11] and against Klebsiella pneumoniae [12] was > 200 µM each time. In addition, the pIC50 in the series on Staphylococcus aureus [1] is 4.18.
Regarding `Cl.Nc1nccc(-c2c[nH]c3ccc(I)cc23)n1`, the MIC is 200 µM in the series on Staphylococcus aureus [13]; > 200 µM against Escherichia coli [2]; > 200 µM against Escherichia coli [3]; > 200 µM against Acinetobacter baumannii [4]; > 200 µM in the series on Acinetobacter baumannii [5]; > 200 µM against Acinetobacter baumannii [6]. The MIC with Acinetobacter baumannii [7], in the series on Acinetobacter baumannii [8], against Acinetobacter baumannii [9], with Klebsiella pneumoniae [10], in the series on Klebsiella pneumoniae [11] and with Klebsiella pneumoniae [12] was > 200 µM in each case. Further, the pIC50 in the series with Staphylococcus aureus [1] was 4.31.
As to `CCCn1cc(-c2ccnc(N)n2)c2ccc(I)cc21.Cl`, the outcome in the series with Staphylococcus aureus [1] was inactive. For the same compound, the MIC with Escherichia coli [2], in the series on Escherichia coli [3], with Acinetobacter baumannii [4], against Acinetobacter baumannii [5], against Acinetobacter baumannii [6] and in the series with Acinetobacter baumannii [7] was > 200 µM each time. For the same compound, the MIC in the series with Acinetobacter baumannii [8], against Acinetobacter baumannii [9], against Klebsiella pneumoniae [10], with Klebsiella pneumoniae [11] and against Klebsiella pneumoniae [12] was > 200 µM in each case.
On to `Cc1ccc(S(=O)(=O)n2cc(C(=O)/C=C/N(C)C)c3ccc(I)cc32)cc1`, for which the result with Staphylococcus aureus [1] was Active.
In the case of `Nc1nccc(-c2c[nH]c3cccc(Br)c23)n1`, in the series with Staphylococcus aureus [1], the pIC50 was < 4.00.
Regarding `Cl.Nc1nccc(-c2cn(Cc3ccccc3)c3ccc(Br)cc23)n1`, the MIC against Escherichia coli [2], with Escherichia coli [3], against Acinetobacter baumannii [4], against Acinetobacter baumannii [5], with Acinetobacter baumannii [6] and with Acinetobacter baumannii [7] was > 200 µM throughout. In addition, the MIC in the series on Acinetobacter baumannii [8], against Acinetobacter baumannii [9], in the series with Klebsiella pneumoniae [10], in the series with Klebsiella pneumoniae [11] and in the series with Klebsiella pneumoniae [12] was > 200 µM each time.
Turning to `Nc1nccc(-c2c[nH]c3c(Br)cccc23)n1`, the pIC50 with Staphylococcus aureus [1] was 4.00.
As for `CCCCCn1cc(-c2ccnc(N)n2)c2cc(Br)ccc21.Cl`, the pIC50 in the series on Staphylococcus aureus [1] was < 4.00. Also, the MIC against Escherichia coli [2], in the series with Escherichia coli [3], in the series with Acinetobacter baumannii [4], in the series on Acinetobacter baumannii [5], against Acinetobacter baumannii [6] and with Acinetobacter baumannii [7] was > 200 µM each time. Also, the MIC with Acinetobacter baumannii [8], in the series on Acinetobacter baumannii [9], against Klebsiella pneumoniae [10], with Klebsiella pneumoniae [11] and with Klebsiella pneumoniae [12] was > 200 µM in each case.
Regarding `Cl.Nc1nccc(-c2c[nH]c3ccc(F)cc23)n1`, in the series with Staphylococcus aureus [1], the pIC50 is < 4.00. For the same compound, the MIC in the series on Escherichia coli [2], in the series with Escherichia coli [3], against Acinetobacter baumannii [4], against Acinetobacter baumannii [5], in the series on Acinetobacter baumannii [6] and in the series with Acinetobacter baumannii [7] was > 200 µM in each case. Moreover, the MIC with Acinetobacter baumannii [8], in the series with Acinetobacter baumannii [9], against Klebsiella pneumoniae [10], in the series on Klebsiella pneumoniae [11] and in the series with Klebsiella pneumoniae [12] was > 200 µM throughout.
Consider `Cl.Nc1nccc(-c2c[nH]c3cc(F)ccc23)n1`, for which the pIC50 in the series on Staphylococcus aureus [1] was < 4.00. Moreover, the MIC with Escherichia coli [2], against Escherichia coli [3], with Acinetobacter baumannii [4], with Acinetobacter baumannii [5], against Acinetobacter baumannii [6] and against Acinetobacter baumannii [7] was > 200 µM each time. For the same compound, the MIC against Acinetobacter baumannii [8], against Acinetobacter baumannii [9], in the series with Klebsiella pneumoniae [10], with Klebsiella pneumoniae [11] and against Klebsiella pneumoniae [12] was > 200 µM throughout.
In the case of `CCn1cc(-c2ccnc(N)n2)c2ccc(Br)cc21.Cl`, the MIC in the series with Staphylococcus aureus [13] was 200 µM; with Escherichia coli [2] it was > 200 µM; with Escherichia coli [3] it was > 200 µM; with Acinetobacter baumannii [4], > 200 µM; in the series with Acinetobacter baumannii [5], > 200 µM; in the series on Acinetobacter baumannii [6] it was > 200 µM. Further, the MIC against Acinetobacter baumannii [7], in the series on Acinetobacter baumannii [8], in the series with Acinetobacter baumannii [9], in the series with Klebsiella pneumoniae [10], against Klebsiella pneumoniae [11] and with Klebsiella pneumoniae [12] was > 200 µM throughout. The compound further gave a pIC50 with Staphylococcus aureus [1] of 4.19.
For the compound `CCNc1nccc(-c2cn(C)c3cc(Br)ccc23)n1.Cl`, the result in the series on Staphylococcus aureus [1] was inactive. In addition, the MIC in the series on Escherichia coli [2], against Escherichia coli [3], against Acinetobacter baumannii [4], against Acinetobacter baumannii [5], with Acinetobacter baumannii [6] and with Acinetobacter baumannii [7] was > 200 µM throughout. In addition, the MIC in the series on Acinetobacter baumannii [8], in the series on Acinetobacter baumannii [9], with Klebsiella pneumoniae [10], in the series with Klebsiella pneumoniae [11] and with Klebsiella pneumoniae [12] was > 200 µM in each case.
Consider `Cl.Nc1nccc(-c2c[nH]c3ccc(Cl)cc23)n1`, for which the outcome with Staphylococcus aureus [1] was inactive. Further, the MIC against Escherichia coli [2], with Escherichia coli [3], in the series with Acinetobacter baumannii [4], against Acinetobacter baumannii [5], against Acinetobacter baumannii [6] and with Acinetobacter baumannii [7] was > 200 µM throughout. Also, the MIC against Acinetobacter baumannii [8], against Acinetobacter baumannii [9], against Klebsiella pneumoniae [10], in the series with Klebsiella pneumoniae [11] and in the series with Klebsiella pneumoniae [12] was > 200 µM each time.
